Assay results reported in ChEMBL document CHEMBL4622964, “Designing Dihydrofolate Reductase Inhibitors as X-ray Radiosensitizers to Reverse Radioresistance of Cervical Cancer” (ACS Med Chem Lett, 2020).
Calls of active or inactive are those of the source. The calls are words filed in the database; no cut-off is given here.

Tests used:
HeLa [1] = test: Antitumor activity against human HeLa cells xenografted in BALB/c mouse at 4 mg/kg, iv administered for every 3 days for 21 days; format: functional, organism-based
Outline: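 Nude mice bearing HeLa tumors; compound by tail-vein injection every 3 days over 21 days at 4 mg/kg, alone or combined with X-rays.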

HeLa [2] = test: Induction of apoptosis in human HeLa cells assessed as caspase-8 activation at 1 uM using […] as substrate after 12 hrs in presence of 4 Gy X-ray radiation by fluorescence based assay relative to control; format: functional
Outline: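 Caspase-3 and caspase-8 activities were measured in HeLa cells after 12 h at 1 μM, without or with 4 Gy X-rays. Mean ± SD of three independent experiments.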

[3] = Toxicity in BALB/c mouse xenografted with human HeLa cells assessed as kidney damage by measuring effect on BUN level at 4 mg/kg, iv administered every 3 days for 21 days in presence of 4 Gy X-ray irradiation; format: organism-based; conditions: in vivo
Outline: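 HeLa xenograft nude mice dosed at 4 mg/kg iv every 3 days over 21 days, alone or with X-rays; blood collected 24 h after last injection for serum biochemistry: ALT, AST (liver), BUN and uric acid (kidney).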

[4] = target: T1, Dihydrofolate reductase (Homo sapiens) (UniProt P00374); test: Inhibition of DHFR in human HeLa cells at 10 uM relative to control; format: cell-based
T1 sequence (whole entry): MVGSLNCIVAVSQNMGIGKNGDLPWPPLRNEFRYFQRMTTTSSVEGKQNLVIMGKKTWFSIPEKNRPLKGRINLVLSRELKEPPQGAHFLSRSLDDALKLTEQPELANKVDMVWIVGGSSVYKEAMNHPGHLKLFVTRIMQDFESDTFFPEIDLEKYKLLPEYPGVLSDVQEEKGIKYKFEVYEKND
Outline: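 HeLa cells treated with compound; DHFR activity assayed in cell lysates, inhibition expressed relative to untreated control.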

[5] = Toxicity in BALB/c mouse xenografted with human HeLa cells assessed as spleen damage at 4 mg/kg, iv administered for every 3 days for 21 days and measured after 24 hrs post last dose in presence of 4 Gy X-ray irradiation by H and E staining based light microscopic analysis; format: organism-based; conditions: in vivo
Outline: (§1)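 HeLa-tumor-bearing nude mice dosed at 4 mg/kg iv every 3 days for 21 days, alone or with X-rays; euthanized 24 h after last injection; heart, liver, lungs, kidneys and spleen sectioned and stained with H&E.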

HeLa [6] = test: Induction of cell cycle arrest in human HeLa cells assessed as accumulation at G2/M phase at 1 uM after 48 hrs by propidium iodide staining based flow cytometric analysis (reference value: 17.7%); format: functional
[7] = Toxicity in BALB/c mouse xenografted with human HeLa cells assessed as spleen damage at 4 mg/kg, iv administered for every 3 days for 21 days and measured after 24 hrs post last dose by H and E staining based light microscopic analysis; format: organism-based; conditions: in vivo; outline: as §1
HeLa [8] = test: Antiproliferative activity against human HeLa cells assessed as reduction in cell viability incubated for 12 hrs by MTT assay; format: functional, cell-based
Outline: (§2)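 MTT viability assay in HeLa cancer cells, with the test agent alone (0 Gy) or combined with 4 Gy X-rays. IC50 values are in μM. Sensitivity enhancement ratio = IC50(0 Gy)/IC50(4 Gy).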

HeLa [9] = test: Induction of mitochondrial dysfunction in human HeLa cells assessed as mitochondrial fission at 1 uM after 24 hrs by DAPI staining based fluorescence microscopic analysis; format: functional, cell-based
Outline: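 HeLa cells treated with 1 μM compound, without or with 4 Gy X-rays; mitochondrial morphology imaged by fluorescence microscopy after MitoTracker and DAPI co-staining.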

Dihydrofolate reductase = target: T2, Dihydrofolate reductase (Homo sapiens, UniProt P00374); test: Inhibition of recombinant human DHFR using dihydrofolate as substrate in presence of NADPH
T2 sequence (P00374 whole entry): T1 sequence (whole entry)

HeLa [10] = test: Antiproliferative activity against human HeLa cells assessed as reduction in cell viability preincubated for 12 hrs followed by 4 Gy irradiation and measured after 60 hrs by MTT assay; format: functional, cell-based; conditions: light or radiation study; outline: as §2
HeLa [11] = test: Induction of reactive oxygen species generation in human HeLa cells incubated with DHE for 30 mins and measured up to 30 mins by fluorescence microscopic analysis; format: functional, cell-based
Outline: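 HeLa cells pretreated with compound, with or without 4 Gy X-rays, then incubated with dihydroethidium for 30 min; red superoxide-derived fluorescence imaged by fluorescence microscopy, with observation continued over a further 30 min.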

HeLa [12] = test: Induction of cell cycle arrest in human HeLa cells assessed as accumulation at G2/M phase at 1 uM after 48 hrs in presence of 4 Gy X-ray radiation by propidium iodide staining based flow cytometric analysis (reference value: 40.4%); format: functional
[13] = Toxicity in BALB/c mouse xenografted with human HeLa cells assessed as heart damage at 4 mg/kg, iv administered for every 3 days for 21 days and measured after 24 hrs post last dose by H and E staining based light microscopic analysis; format: organism-based; conditions: in vivo; outline: as §1
HeLa [14] = test: Induction of apoptosis in human HeLa cells assessed as caspase-9 activation at 1 uM using Ac-LEHD-AMC as substrate after 12 hrs by fluorescence based assay; format: functional, cell-based
Outline: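 HeLa cells exposed to 1 μM compound with or without 4 Gy X-rays for 12 h; caspase 8, 9 and 3 activities measured; mean ± SD of three independent experiments.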

HeLa [15] = test: Induction of ROS generation in human HeLa cells by DHE fluorescent dye based microplate reader analysis relative to control; format: functional
Outline: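 Intracellular ROS in HeLa cells were measured with the dihydroethidium probe, whose superoxide-oxidised product fluoresces red. Cells were treated with or without 4 Gy X-rays, then incubated with DHE. Fluorescence was read on a microplate reader and expressed as % of untreated cells.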

[16] = Safety index, ratio of IC50 for cytotoxicity against human Ect1 cells assessed as reduction in cell viability to IC50 for antiproliferative activity against human HeLa cells assessed as reduction in cell viability incubated for 12 hrs by MTT assay; format: toxicity, cell-based; conditions: Ect1 cells versus HeLa cells, read-out: Ratio IC50
Outline: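 Safe index SI0 from MTT assay without irradiation: IC50 in Ect1/E6E7 normal ectocervical cells divided by IC50 in HeLa cells.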

Nc1nc(N)c2nc3c(nc2n1)-c1cccc2cccc-3c12
Activity (HeLa [1]): Active
Activity (HeLa [2]): 129%
Activity [3]: Non-Toxic
inhibition [4]: 76%
Activity [5]: Non-Toxic
Activity (HeLa [6]): 32.1%
Activity [7]: Non-Toxic
IC50 (HeLa [8]): 2100 nM
Activity (HeLa [9]): Active
IC50 (Dihydrofolate reductase): 810 nM
IC50 (HeLa [10]): 640 nM
Activity (HeLa [11]): Active
Activity (HeLa [12]): 36.2%
Activity [13]: Non-Toxic
Activity (HeLa [14]): Active
Activity (HeLa [15]): 132%
selectivity ratio at 12 h [16]: 3.3
